# Experimental data reported in ChEMBL document CHEMBL3271964, “Synthesis and biological activity of new 2-nitroimidazole derivatives” (J Med Chem, 1978).
# Active and inactive are the calls of the source.
# Tests used:
# Staphylococcus aureus = assay: Antimicrobial activity against Staphylococcus aureus Tour by microtitre method; format: functional
# Streptococcus pyogenes = assay: Antimicrobial activity against Streptococcus pyogenes C 203 by microtitre method; format: functional
# Clostridium perfringens = assay: Antimicrobial activity against Clostridium perfringens ISS 30543 by broth dilution method; format: functional
# [1] = tested on: Mycoplasmoides gallisepticum; assay: Antimicrobial activity against Mycoplasma gallisepticum S6 Weybridge by broth dilution method; format: functional
# Trichomonas vaginalis [2] = assay: Antimicrobial activity against Trichomonas vaginalis by broth dilution method; format: functional
# Trichomonas vaginalis [3] = assay: Antimicrobial activity against Trichomonas vaginalis infected in po dosed mouse; format: functional
# In short: (§1)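 Mice infected subcutaneously, then dosed orally. Vehicle depended on compound: suspension in aqueous 0.75% sodium carboxymethylcellulose, DMF-H₂O, DMF-phosphate buffer pH 7.38, or water. ED₅₀ determined, with metronidazole run in parallel. The relative value is ED₅₀ (test) / ED₅₀ (metronidazole).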
# Trichomonas vaginalis [4] = assay: Antimicrobial activity against Trichomonas vaginalis infected in po dosed mouse relative to metronidazole; format: functional; in short: as §1
# [5] = Acute toxicity in po dosed mouse; format: organism-based; conditions: in vivo
# In short: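 Acute toxicity in mice by the oral route. Compounds were given as suspensions in aqueous 0.5% Methocel 90-HG.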
# [6] = Therapeutic index, ratio of LD50 for po dosed mouse to ED50 for Trichomonas vaginalis infected in po dosed mouse; format: organism-based; conditions: in vivo, read-out: Ratio LD50/ED50
# In short: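 Ratio of two mouse values, both dosed orally. The LD50 comes from acute toxicity, with compounds suspended in aqueous 0.5% Methocel 90-HG. The ED50 comes from subcutaneous T. vaginalis infection treated orally. The ED50 vehicle varied by compound: suspension in aqueous 0.75% sodium carboxymethylcellulose, DMF-H2O, DMF-phosphate buffer pH 7.38, or H2O.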
# Mus musculus [7] = assay: Toxicity in CF1 mouse assessed as change in sleeping time at 1 mg/kg, po administered 30 mins prior to hexobarbital sodium challenge relative to vehicle-treated control; format: organism-based; parameters: dose 1 mg/kg, route oral; conditions: in vivo, 0.5 h
# Rattus norvegicus [8] = assay: Inhibition of carrageenan-induced edema in rat; format: functional, organism-based
# Rattus norvegicus [9] = assay: Effect on pressor response in conscious normotensive rat up to 50 mg/kg; format: functional, organism-based; parameters: dose 50 mg/kg
# Mus musculus [10] = assay: Toxicity in CF1 mouse assessed as reduction in curiosity at 60 to 600 mg/kg, po by Irwin test; format: organism-based; parameters: dose 60-600 mg/kg, route oral; conditions: in vivo
# In short: (§2)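 Irwin observational method in male CF1 mice (19–22 g). Oral dosing of a suspension in 0.5% Methocel 90-HG at 10 mL/kg, up to 600 mg/kg; controls received saline. Directly observable behavioural and autonomic changes were scored, with the threshold dose for onset recorded.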
# Mus musculus [11] = assay: Toxicity in CF1 mouse assessed as reduction in spontaneous activity at 60 to 600 mg/kg, po by Irwin test; format: organism-based; parameters: dose 60-600 mg/kg, route oral; conditions: in vivo; in short: as §2
# Mus musculus [12] = assay: Toxicity in CF1 mouse assessed as reduction in opening of eyelid at 60 to 600 mg/kg, po by Irwin test; format: organism-based; parameters: dose 60-600 mg/kg, route oral; conditions: in vivo; in short: as §2
# Mus musculus [13] = assay: Toxicity in CF1 mouse assessed as reduction in body tone at 60 to 600 mg/kg, po by Irwin test; format: organism-based; parameters: dose 60-600 mg/kg, route oral; conditions: in vivo; in short: as §2
# Mus musculus [14] = assay: Toxicity in CF1 mouse assessed as reduction in heart rate at 60 to 600 mg/kg, po by Irwin test; format: organism-based; parameters: dose 60-600 mg/kg, route oral; conditions: in vivo; in short: as §2
# Mus musculus [15] = assay: Toxicity in CF1 mouse assessed as reduction in respiratory rate at 60 to 600 mg/kg, po by Irwin test; format: organism-based; parameters: dose 60-600 mg/kg, route oral; conditions: in vivo; in short: as §2
# Mus musculus [16] = assay: Toxicity in CF1 mouse assessed as change in sleeping time at 250 mg/kg, po administered 30 mins prior to hexobarbital sodium challenge relative to vehicle-treated control; format: organism-based; parameters: dose 250 mg/kg, route oral; conditions: in vivo, 0.5 h
# In short: (§3)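 Male CF1 mice (19–22 g), groups of 30, given oral doses as a 0.5% Methocel 90-HG suspension at 10 mL/kg; saline controls (90 animals). Hexobarbital sodium 75 mg/kg ip given 30 min later, at 25–26 °C. Sleeping time given as mean ± SE and as % change vs controls; Dunnett's t test.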
# Mus musculus [17] = assay: Toxicity in CF1 mouse assessed as change in sleeping time at 500 mg/kg, po administered 30 mins prior to hexobarbital sodium challenge relative to vehicle-treated control; format: organism-based; parameters: dose 500 mg/kg, route oral; conditions: in vivo, 0.5 h; in short: as §3
# Mus musculus [18] = assay: Inhibition of strychine sulfate/pentetrazole-induced death in CF1 mouse at 250 to 500 mg/kg, po administered 60 mins prior to strychine sulfate/pentetrazole challenge; format: functional, organism-based
# Mus musculus [19] = assay: Toxicity in CF1 mouse assessed as ataxia at 60 to 600 mg/kg, po by Irwin test; format: organism-based; parameters: dose 60-600 mg/kg, route oral; conditions: in vivo; in short: as §2
# Mus musculus [20] = assay: Toxicity in CF1 mouse assessed as cyanosis at 60 to 600 mg/kg, po by Irwin test; format: organism-based; parameters: dose 60-600 mg/kg, route oral; conditions: in vivo; in short: as §2
# [21] = Solubility of the compound in water; format: physicochemical; conditions: buffer
# Mus musculus [22] = assay: Toxicity in CF1 mouse assessed as reduction in curiosity at 10 to 600 mg/kg, po by Irwin test; format: organism-based; parameters: dose 10-600 mg/kg, route oral; conditions: in vivo; in short: as §2
# Mus musculus [23] = assay: Toxicity in CF1 mouse assessed as reduction in spontaneous activity at 10 to 600 mg/kg, po by Irwin test; format: organism-based; parameters: dose 10-600 mg/kg, route oral; conditions: in vivo; in short: as §2
# Mus musculus [24] = assay: Toxicity in CF1 mouse assessed as reduction in body tone at 10 to 600 mg/kg, po by Irwin test; format: organism-based; parameters: dose 10-600 mg/kg, route oral; conditions: in vivo; in short: as §2
# Mus musculus [25] = assay: Toxicity in CF1 mouse assessed as reduction in heart rate at 10 to 600 mg/kg, po by Irwin test; format: organism-based; parameters: dose 10-600 mg/kg, route oral; conditions: in vivo; in short: as §2
# Mus musculus [26] = assay: Toxicity in CF1 mouse assessed as reduction in respiratory rate at 10 to 600 mg/kg, po by Irwin test; format: organism-based; parameters: dose 10-600 mg/kg, route oral; conditions: in vivo; in short: as §2
# Mus musculus [27] = assay: Toxicity in CF1 mouse assessed as reduction in opening of eyelid at 10 to 600 mg/kg, po by Irwin test; format: organism-based; parameters: dose 10-600 mg/kg, route oral; conditions: in vivo; in short: as §2
# Mus musculus [28] = assay: Toxicity in CF1 mouse assessed as flaccid paralysis at 600 mg/kg, po by Irwin test; format: organism-based; parameters: dose 600 mg/kg, route oral; conditions: in vivo; in short: as §2
# Mus musculus [29] = assay: Toxicity in CF1 mouse assessed as change in sleeping time at 300 mg/kg, po administered 30 mins prior to hexobarbital sodium challenge relative to vehicle-treated control; format: organism-based; parameters: dose 300 mg/kg, route oral; conditions: in vivo, 0.5 h; in short: as §3
# Mus musculus [30] = assay: Toxicity in CF1 mouse assessed as change in sleeping time at 600 mg/kg, po administered 30 mins prior to hexobarbital sodium challenge relative to vehicle-treated control; format: organism-based; parameters: dose 600 mg/kg, route oral; conditions: in vivo, 0.5 h; in short: as §3
# Mus musculus [31] = assay: Inhibition of strychine sulfate/pentetrazole-induced death in CF1 mouse at 300 to 600 mg/kg, po administered 60 mins prior to strychine sulfate/pentetrazole challenge; format: functional, organism-based
# Mus musculus [32] = assay: Toxicity in CF1 mouse assessed as ataxia at 10 to 600 mg/kg, po by Irwin test; format: organism-based; parameters: dose 10-600 mg/kg, route oral; conditions: in vivo; in short: as §2
# Mus musculus [33] = assay: Toxicity in CF1 mouse assessed as cyanosis at 10 to 600 mg/kg, po by Irwin test; format: organism-based; parameters: dose 10-600 mg/kg, route oral; conditions: in vivo; in short: as §2
Structure (SMILES),MIC (Staphylococcus aureus),MIC (Streptococcus pyogenes),MIC (Clostridium perfringens),MIC [1],MIC (Trichomonas vaginalis [2]),ED50 (Trichomonas vaginalis [3]),Ratio ED50 (Trichomonas vaginalis [4]),LD50 [5],selectivity ratio [6],further results
Cn1c(C(C)(C)OC(=O)c2ccccc2)cnc1[N+](=O)[O-],100 µg/mL,100 µg/mL,3.1 µg/mL,50 µg/mL,> 100 µg/mL,16.2 mg/kg,1.62,–,–,–
O=[N+]([O-])c1cncn1CCN1CCOCC1 [NIMORAZOLE],> 300 µg/mL,> 300 µg/mL,0.6 µg/mL,> 300 µg/mL,12.5 µg/mL,37.9 mg/kg,4.66,1530 mg/kg,40,–
CC(CO)c1cnc([N+](=O)[O-])n1C (stereo unspecified),25 µg/mL,200 µg/mL,0.8 µg/mL,50 µg/mL,25 µg/mL,> 10 mg/kg,>0.7,–,–,–
COC(C)(C)c1cnc([N+](=O)[O-])n1C,> 100 µg/mL,> 100 µg/mL,5 µg/mL,> 100 µg/mL,5 µg/mL,8.12 mg/kg,0.81,805 mg/kg,99,–
Cn1c(C(C)(C)OC(=O)NN)cnc1[N+](=O)[O-],> 100 µg/mL,100 µg/mL,3.1 µg/mL,25 µg/mL,100 µg/mL,4.67 mg/kg,0.33,660 mg/kg,141,–
CCS(=O)(=O)CCn1c([N+](=O)[O-])cnc1C [TINIDAZOLE],300 µg/mL,> 300 µg/mL,0.3 µg/mL,> 300 µg/mL,3.1 µg/mL,2.5 mg/kg,0.43,3200 mg/kg,1280,–
Cn1c(C(C)(C)OC(=O)Nc2ccccc2)cnc1[N+](=O)[O-],> 100 µg/mL,> 100 µg/mL,3.1 µg/mL,25 µg/mL,100 µg/mL,28.8 mg/kg,2.88,–,–,–
Cn1c(C(C)(C)O)cnc1[N+](=O)[O-],100 µg/mL,> 300 µg/mL,25 µg/mL,40 µg/mL,25 µg/mL,1.65 mg/kg,0.28,–,423,–
CN(C)CCCN1c2ccccc2Sc2ccc(Cl)cc21.Cl [CHLORPROMAZINE HYDROCHLORIDE],–,–,–,–,–,–,–,–,–,Activity (Mus musculus [7]): 57.7%
Cn1c(C(C)(C)OC(=O)Oc2ccccc2)cnc1[N+](=O)[O-],100 µg/mL,100 µg/mL,10 µg/mL,> 100 µg/mL,2 µg/mL,–,0.28,–,1970,inhibition (Rattus norvegicus [8]): inactive; Activity (Rattus norvegicus [9]): inactive; Activity (Mus musculus [10]): Toxic; Activity (Mus musculus [11]): Toxic; Activity (Mus musculus [12]): Toxic; Activity (Mus musculus [13]): Toxic; Activity (Mus musculus [14]): Toxic; Activity (Mus musculus [15]): Toxic; Activity (Mus musculus [16]): 15.5%; Activity (Mus musculus [17]): 18.1%; inhibition (Mus musculus [18]): Active; Activity (Mus musculus [19]): Toxic; Activity (Mus musculus [20]): Toxic
CS(=O)(=O)[O-].Cn1c(C(C)(C)[n+]2ccccc2)cnc1[N+](=O)[O-],> 100 µg/mL,> 100 µg/mL,> 100 µg/mL,> 100 µg/mL,> 100 µg/mL,> 40 mg/kg,>4,–,–,solubility [21]: soluble
Cn1c(C(C)(C)OC(N)=O)cnc1[N+](=O)[O-],> 100 µg/mL,100 µg/mL,10 µg/mL,> 100 µg/mL,10 µg/mL,5.74 mg/kg,0.4,900 mg/kg,156,–
Cc1ncc([N+](=O)[O-])n1CCO [METRONIDAZOLE],> 300 µg/mL,> 300 µg/mL,0.6 µg/mL,> 300 µg/mL,5 µg/mL,–,–,–,658,Activity (Mus musculus [22]): Toxic; Activity (Mus musculus [23]): Toxic; Activity (Mus musculus [24]): Toxic; Activity (Mus musculus [25]): Toxic; Activity (Mus musculus [26]): Toxic; Activity (Mus musculus [27]): Toxic; Activity (Mus musculus [28]): Toxic; Activity (Mus musculus [29]): 29.2%; Activity (Mus musculus [30]): 55.9%; inhibition (Mus musculus [31]): Active; Activity (Mus musculus [32]): Toxic; Activity (Mus musculus [33]): Toxic
